System: U2OS
Experiment: Multiplex assay against U2OS
Format: toxicity, cell-based
Settings: human
In short: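 Imaging took place on a CQ1 microscope at 37°C and 5% CO2 once compound had been added to live cells stained at seeding with Hoechst33342, BioTracker Green Microtubule Cytoskeleton Dye, MitoTracker Red and Annexin V Alexa Fluor 680. CellPathfinder machine-learning gating classed cells as Hoechst high-intensity objects or normal cells, classed normal cells as having healthy, pyknosed or fragmented nuclei, and classed pyknosed cells as mitotic or apoptotic. Tubulin, mitochondrial-mass and membrane-permeability phenotypes are per cents of the healthy-nucleus cells.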

[1] = 12 h, 1 µM, compound concentration 1 uM, replicate 1
[2] = 12 h, 1 µM, compound concentration 1 uM, replicate 2
[3] = 12 h, 10 µM, compound concentration 10 uM, replicate 1
[4] = 12 h, 10 µM, compound concentration 10 uM, replicate 2
[5] = 24 h, 1 µM, compound concentration 1 uM, replicate 1
[6] = 24 h, 1 µM, compound concentration 1 uM, replicate 2
[7] = 24 h, 10 µM, compound concentration 10 uM, replicate 1
[8] = 24 h, 10 µM, compound concentration 10 uM, replicate 2
[9] = 48 h, 1 µM, compound concentration 1 uM, replicate 1
[10] = 48 h, 1 µM, compound concentration 1 uM, replicate 2
[11] = 48 h, 10 µM, compound concentration 10 uM, replicate 1
[12] = 48 h, 10 µM, compound concentration 10 uM, replicate 2

## COc1cc(-n2cnc3cc(-c4ccc(Cl)cc4)sc3c2=O)ccc1OCCN1CCCC1
[1]
  Population Apoptotic (%): 45%
  Population Fragmented Nuclei (%): 12%
  Population Healthy Nuclei (%): 70%
  Population Hoechst High Intensity Objects (%): 9%
  Population Membrane Permeable-Phenotype (%): 9%
  Population Mitochondria Different-Phenotype (%): 63%
  Population Mitotic Cells (%): 54%
  Population Normal (%): 90%
  Population Pyknosed Nuclei (%): 16%
  Population Tubulin-Different-Phenotype (%): 65%
  Total Cell Count: 157
[2]
  Population Apoptotic (%): 71%
  Population Fragmented Nuclei (%): 11%
  Population Healthy Nuclei (%): 77%
  Population Hoechst High Intensity Objects (%): 16%
  Population Membrane Permeable-Phenotype (%): 10%
  Population Mitochondria Different-Phenotype (%): 44%
  Population Mitotic Cells (%): 28%
  Population Normal (%): 84%
  Population Pyknosed Nuclei (%): 11%
  Population Tubulin-Different-Phenotype (%): 34%
  Total Cell Count: 78
[3]
  Population Apoptotic (%): 72%
  Population Fragmented Nuclei (%): 32%
  Population Healthy Nuclei (%): 13%
  Population Hoechst High Intensity Objects (%): 10%
  Population Membrane Permeable-Phenotype (%): 61%
  Population Mitochondria Different-Phenotype (%): 100%
  Population Mitotic Cells (%): 27%
  Population Normal (%): 90%
  Population Pyknosed Nuclei (%): 54%
  Population Tubulin-Different-Phenotype (%): 100%
  Total Cell Count: 144
[4]
  Population Apoptotic (%): 26%
  Population Fragmented Nuclei (%): 22%
  Population Healthy Nuclei (%): 57%
  Population Hoechst High Intensity Objects (%): 8%
  Population Membrane Permeable-Phenotype (%): 34%
  Population Mitochondria Different-Phenotype (%): 93%
  Population Mitotic Cells (%): 73%
  Population Normal (%): 91%
  Population Pyknosed Nuclei (%): 19%
  Population Tubulin-Different-Phenotype (%): 97%
  Total Cell Count: 75
[5]
  Population Apoptotic (%): 56%
  Population Fragmented Nuclei (%): 6%
  Population Healthy Nuclei (%): 76%
  Population Hoechst High Intensity Objects (%): 6%
  Population Membrane Permeable-Phenotype (%): 8%
  Population Mitochondria Different-Phenotype (%): 45%
  Population Mitotic Cells (%): 43%
  Population Normal (%): 93%
  Population Pyknosed Nuclei (%): 16%
  Population Tubulin-Different-Phenotype (%): 42%
  Total Cell Count: 175
[6]
  Population Apoptotic (%): 62%
  Population Fragmented Nuclei (%): 16%
  Population Healthy Nuclei (%): 71%
  Population Hoechst High Intensity Objects (%): 10%
  Population Membrane Permeable-Phenotype (%): 6%
  Population Mitochondria Different-Phenotype (%): 25%
  Population Mitotic Cells (%): 37%
  Population Normal (%): 89%
  Population Pyknosed Nuclei (%): 12%
  Population Tubulin-Different-Phenotype (%): 21%
  Total Cell Count: 83
[7]
  Population Apoptotic (%): 95%
  Population Fragmented Nuclei (%): 48%
  Population Healthy Nuclei (%): 3%
  Population Hoechst High Intensity Objects (%): 11%
  Population Membrane Permeable-Phenotype (%): 100%
  Population Mitochondria Different-Phenotype (%): 100%
  Population Mitotic Cells (%): 4%
  Population Normal (%): 88%
  Population Pyknosed Nuclei (%): 47%
  Population Tubulin-Different-Phenotype (%): 100%
  Total Cell Count: 147
[8]
  Population Apoptotic (%): 47%
  Population Fragmented Nuclei (%): 24%
  Population Healthy Nuclei (%): 52%
  Population Hoechst High Intensity Objects (%): 14%
  Population Membrane Permeable-Phenotype (%): 42%
  Population Mitochondria Different-Phenotype (%): 89%
  Population Mitotic Cells (%): 52%
  Population Normal (%): 85%
  Population Pyknosed Nuclei (%): 23%
  Population Tubulin-Different-Phenotype (%): 81%
  Total Cell Count: 74
[9]
  Population Apoptotic (%): 59%
  Population Fragmented Nuclei (%): 10%
  Population Hoechst High Intensity Objects (%): 3%
  Population Membrane Permeable-Phenotype (%): 7%
  Population Mitochondria Different-Phenotype (%): 28%
  Population Mitotic Cells (%): 40%
  Population Normal (%): 96%
  Population Pyknosed Nuclei (%): 14%
  Population Tubulin-Different-Phenotype (%): 31%
  Total Cell Count: 187
[10]
  Population Apoptotic (%): 63%
  Population Fragmented Nuclei (%): 12%
  Population Healthy Nuclei (%): 74%
  Population Hoechst High Intensity Objects (%): 5%
  Population Membrane Permeable-Phenotype (%): 21%
  Population Mitochondria Different-Phenotype (%): 31%
  Population Mitotic Cells (%): 36%
  Population Normal (%): 94%
  Population Pyknosed Nuclei (%): 13%
  Population Tubulin-Different-Phenotype (%): 19%
  Total Cell Count: 79
[11]
  Population Apoptotic (%): 97%
  Population Fragmented Nuclei (%): 33%
  Population Healthy Nuclei (%): 7%
  Population Hoechst High Intensity Objects (%): 20%
  Population Membrane Permeable-Phenotype (%): 88%
  Population Mitochondria Different-Phenotype (%): 100%
  Population Mitotic Cells (%): 2%
  Population Normal (%): 79%
  Population Pyknosed Nuclei (%): 59%
  Population Tubulin-Different-Phenotype (%): 100%
  Total Cell Count: 189
[12]
  Population Apoptotic (%): 53%
  Population Fragmented Nuclei (%): 25%
  Population Healthy Nuclei (%): 59%
  Population Hoechst High Intensity Objects (%): 5%
  Population Membrane Permeable-Phenotype (%): 56%
  Population Mitochondria Different-Phenotype (%): 96%
  Population Mitotic Cells (%): 46%
  Population Normal (%): 94%
  Population Pyknosed Nuclei (%): 15%
  Population Tubulin-Different-Phenotype (%): 96%
  Total Cell Count: 87

— ChEMBL document CHEMBL4689842, “EUbOPEN Chemogenomics Library wave 1” (2021)
